Laboratory results published in ChEMBL document CHEMBL3232844, “Synthesis and structure activity relationships of schweinfurthin indoles” (2014).

Experiments:
Format in all cases: functional
CCRF-CEM = assay: Cytotoxicity against human CCRF-CEM cells
K562 = assay: Cytotoxicity against human K562 cells
How it was run: (§1)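 Tested in a 60-cell-line human tumor panel screen; the read-out is growth inhibition, reported as GI50 for each cell line.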

MOLT-4 = assay: Cytotoxicity against human MOLT4 cells; how it was run: as §1
A549 = assay: Cytotoxicity against human A549 cells; how it was run: as §1
[1] = Cytotoxicity against human EKVX cells; how it was run: as §1
HOP-62 = assay: Cytotoxicity against human HOP62 cells; how it was run: as §1
NCI-H226 = assay: Cytotoxicity against human NCI-H226 cells; how it was run: as §1
NCI-H23 = assay: Cytotoxicity against human NCI-H23 cells; how it was run: as §1
COLO 205 = assay: Cytotoxicity against human COLO205 cells; how it was run: as §1
HCC 2998 = assay: Cytotoxicity against human HCC2998 cells; how it was run: as §1
[2] = Cytotoxicity against human HCT15 cells; how it was run: as §1
HT-29 = assay: Cytotoxicity against human HT-29 cells; how it was run: as §1
KM12 = assay: Cytotoxicity against human KM12 cells; how it was run: as §1
SF-295 = assay: Cytotoxicity against human SF295 cells; how it was run: as §1
SF-539 = assay: Cytotoxicity against human SF539 cells; how it was run: as §1
SNB-19 = assay: Cytotoxicity against human SNB19 cells; how it was run: as §1
SNB-75 = assay: Cytotoxicity against human SNB75 cells
How it was run: (§2)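 Cell line run as part of the 60-cell-line screening panel; growth inhibition was reported as a GI50 for each line.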

U-251 = assay: Cytotoxicity against human U251 cells; how it was run: as §2
LOX IMVI = assay: Cytotoxicity against human LOXIMVI cells; how it was run: as §1
M14 = assay: Cytotoxicity against human M14 cells; how it was run: as §1
NCI-H322M = assay: Cytotoxicity against human NCI-H322M cells; how it was run: as §1
NCI-H460 = assay: Cytotoxicity against human NCI-H460 cells; how it was run: as §1
SK-MEL-2 = assay: Cytotoxicity against human SK-MEL-2 cells; how it was run: as §1
SK-MEL-5 = assay: Cytotoxicity against human SK-MEL-5 cells; details: read-out: pLC50 (the source's name) (converted); how it was run: as §1
[3] = Cytotoxicity against human UACC257 cells; how it was run: as §2
[4] = Cytotoxicity against human UACC62 cells; details: UACC-62, read-out: pLC50 (the source's name) (converted); how it was run: as §2
[5] = Cytotoxicity against human OVCAR3 cells; how it was run: as §1
[6] = Cytotoxicity against human OVCAR4 cells; how it was run: as §1
[7] = Cytotoxicity against human OVCAR5 cells; how it was run: as §1
[8] = Cytotoxicity against human OVCAR8 cells; how it was run: as §1
[9] = Cytotoxicity against human NCI-ADR-RES cells; how it was run: as §1
SK-OV-3 = assay: Cytotoxicity against human SKOV3 cells; how it was run: as §1
A498 = assay: Cytotoxicity against human A498 cells; how it was run: as §1
ACHN = assay: Cytotoxicity against human ACHN cells; how it was run: as §1
CAKI-1 = assay: Cytotoxicity against human Caki1 cells; how it was run: as §1
RXF 393 = assay: Cytotoxicity against human RXF393 cells; how it was run: as §1
TK-10 = assay: Cytotoxicity against human TK10 cells; how it was run: as §2
[10] = Cytotoxicity against human UO31 cells; how it was run: as §2
DU-145 = assay: Cytotoxicity against human DU145 cells; how it was run: as §1
MCF7 = assay: Cytotoxicity against human MCF7 cells; how it was run: as §1
MDA-MB-231 = assay: Cytotoxicity against human MDA-MB-231 cells; how it was run: as §1
BT-549 = assay: Cytotoxicity against human BT549 cells; how it was run: as §1
T47D = assay: Cytotoxicity against human T47D cells; how it was run: as §2
MDA-MB-468 = assay: Cytotoxicity against human MDA-MB-468 cells; how it was run: as §1
[11] = read-out: pLC50 (the source's name) (converted)

## COc1cc(/C=C/c2cc(O)c3c(c2)C[C@@H]2C(C)(C)[C@H](O)CC[C@@]2(C)O3)cc2c1ccn2C
CCRF-CEM
  GI50: 53.7 nM
CCRF-CEM; [11]
  CC50: 89.1 µM
CCRF-CEM; read-out: pTGI (converted)
  TGI: 12.3 µM
K562
  GI50: 81.3 nM
K562; [11]
  CC50: 89.1 µM
K562; read-out: pTGI (converted)
  TGI: 6.31 µM
MOLT-4
  GI50: 38.9 nM
MOLT-4; [11]
  CC50: 89.1 µM
MOLT-4; read-out: pTGI (converted)
  TGI: 14.8 µM
A549
  GI50: 9.55 µM
A549; [11]
  CC50: 58.9 µM
A549; read-out: pTGI (converted)
  TGI: 23.4 µM
[1]
  GI50: 4.07 µM
[1]; [11]
  CC50: 64.6 µM
[1]; read-out: pTGI (converted)
  TGI: 22.9 µM
HOP-62
  GI50: 75.9 nM
HOP-62; [11]
  CC50: 26.9 µM
HOP-62; read-out: pTGI (converted)
  TGI: 4.68 µM
NCI-H226
  GI50: 16.2 µM
NCI-H226; [11]
  CC50: 89.1 µM
NCI-H226; read-out: pTGI (converted)
  TGI: 60.3 µM
NCI-H23
  GI50: 1380 nM
NCI-H23; [11]
  CC50: 44.7 µM
NCI-H23; read-out: pTGI (converted)
  TGI: 15.5 µM
COLO 205
  GI50: 5.62 µM
COLO 205; [11]
  CC50: 42.7 µM
COLO 205; read-out: pTGI (converted)
  TGI: 17.8 µM
HCC 2998
  GI50: 214 nM
HCC 2998; [11]
  CC50: 45.7 µM
HCC 2998; read-out: pTGI (converted)
  TGI: 18.6 µM
[2]; HCT-15
  GI50: 2950 nM
[2]; HCT-15, read-out: pLC50 (the source's name) (converted)
  CC50: 33.9 µM
[2]; HCT-15, read-out: pTGI (converted)
  TGI: 6.76 µM
HT-29
  GI50: 6.03 µM
HT-29; [11]
  CC50: 41.7 µM
HT-29; read-out: pTGI (converted)
  TGI: 15.1 µM
KM12
  GI50: 295 nM
KM12; [11]
  CC50: 44.7 µM
KM12; read-out: pTGI (converted)
  TGI: 18.6 µM
SF-295; read-out: GI50
  GI50: < 12 nM
SF-295; read-out: pGI50 (converted)
  GI50: 20.9 nM
SF-295; [11]
  CC50: 1950 nM
SF-295; read-out: pTGI (converted)
  TGI: 43.6 nM
SF-539
  GI50: 1620 nM
SF-539; [11]
  CC50: 45.7 µM
SF-539; read-out: pTGI (converted)
  TGI: 13.2 µM
SNB-19
  GI50: 14.1 nM
SNB-19; [11]
  CC50: 41.7 µM
SNB-19; read-out: pTGI (converted)
  TGI: 13.8 µM
SNB-75
  GI50: 52.5 nM
SNB-75; [11]
  CC50: 35.5 µM
SNB-75; read-out: pTGI (converted)
  TGI: 5.37 µM
U-251
  GI50: 141 nM
U-251; [11]
  CC50: 43.7 µM
U-251; read-out: pTGI (converted)
  TGI: 15.5 µM
LOX IMVI
  GI50: 123 nM
LOX IMVI; [11]
  CC50: 26.9 µM
LOX IMVI; read-out: pTGI (converted)
  TGI: 4.57 µM
M14
  GI50: 759 nM
M14; [11]
  CC50: 7.08 µM
M14; read-out: pTGI (converted)
  TGI: 1260 nM
NCI-H322M
  GI50: 13.2 µM
NCI-H322M; [11]
  CC50: 60.3 µM
NCI-H322M; read-out: pTGI (converted)
  TGI: 28.2 µM
NCI-H460
  GI50: 309 nM
NCI-H460; [11]
  CC50: 89.1 µM
NCI-H460; read-out: pTGI (converted)
  TGI: 23.4 µM
SK-MEL-2
  GI50: 2290 nM
SK-MEL-2; [11]
  CC50: 43.7 µM
SK-MEL-2; read-out: pTGI (converted)
  TGI: 17 µM
SK-MEL-5
  CC50: 12 µM
[3]; UACC-257
  GI50: 38.9 nM
[3]; UACC-257, read-out: pLC50 (the source's name) (converted)
  CC50: 64.6 µM
[3]; UACC-257, read-out: pTGI (converted)
  TGI: 25.1 µM
[4]
  CC50: 21.4 µM
[5]; OVCAR-3
  GI50: 10.2 µM
[5]; OVCAR-3, read-out: pLC50 (the source's name) (converted)
  CC50: 53.7 µM
[5]; OVCAR-3, read-out: pTGI (converted)
  TGI: 24 µM
[6]; OVCAR-4
  GI50: 8.51 µM
[6]; OVCAR-4, read-out: pLC50 (the source's name) (converted)
  CC50: 56.2 µM
[6]; OVCAR-4, read-out: pTGI (converted)
  TGI: 24 µM
[7]; OVCAR-5
  GI50: 11.2 µM
[7]; OVCAR-5, read-out: pLC50 (the source's name) (converted)
  CC50: 53.7 µM
[7]; OVCAR-5, read-out: pTGI (converted)
  TGI: 21.9 µM
[8]; OVCAR-8
  GI50: 4.27 µM
[8]; OVCAR-8, read-out: pLC50 (the source's name) (converted)
  CC50: 89.1 µM
[8]; OVCAR-8, read-out: pTGI (converted)
  TGI: 39.8 µM
[9]
  GI50: 9.55 µM
[9]; [11]
  CC50: 89.1 µM
[9]; read-out: pTGI (converted)
  TGI: 46.8 µM
SK-OV-3
  LC50: 89.1 µM
SK-OV-3; read-out: pTGI (converted)
  TGI: 35.5 µM
A498
  GI50: 43.6 nM
A498; [11]
  CC50: 53.7 µM
A498; read-out: pTGI (converted)
  TGI: 9.33 µM
ACHN
  GI50: 1230 nM
  LC50 (concentration killing 50% of cells): 50.1 µM
ACHN; read-out: pTGI (converted)
  TGI: 17.8 µM
CAKI-1
  GI50: 479 nM
  LC50: 89.1 µM
CAKI-1; read-out: pTGI (converted)
  TGI: 9.12 µM
RXF 393
  GI50: 8.91 nM
  LC50: 27.5 µM
RXF 393; read-out: pTGI (converted)
  TGI: 1580 nM
TK-10
  GI50: 9.77 µM
  LC50: 63.1 µM
TK-10; read-out: pTGI (converted)
  TGI: 25.1 µM
[10]; UO-31
  GI50: 81.3 nM
  LC50: 32.4 µM
[10]; UO-31, read-out: pTGI (converted)
  TGI: 2950 nM
DU-145
  GI50: 5.62 µM
  LC50 (50% lethal concentration): 42.7 µM
DU-145; read-out: pTGI (converted)
  TGI: 19.1 µM
MCF7
  GI50: 661 nM
  LC50: 50.1 µM
MCF7; read-out: pTGI (converted)
  TGI: 12.3 µM
MDA-MB-231
  GI50: 3.89 µM
  LC50: 51.3 µM
MDA-MB-231; read-out: pTGI (converted)
  TGI: 19.1 µM
BT-549
  GI50: 138 nM
BT-549; [11]
  CC50: 52.5 µM
BT-549; read-out: pTGI (converted)
  TGI: 20.4 µM
T47D
  GI50: 7.41 µM
T47D; [11]
  CC50: 63.1 µM
T47D; read-out: pTGI (converted)
  TGI: 23.4 µM
MDA-MB-468
  GI50: 871 nM
  LC50: 46.8 µM
MDA-MB-468; read-out: pTGI (converted)
  TGI: 15.1 µM
